LEDGF integ inh = blocks HIV-1 LEDGF/p75-dependent DNA integration; inhibition, % at 3.7 µM; TR-FRET IN-LEDGF/p75 DNA integration, Eu/Cy5; AID 743269; hit rate 0.64% among 370,000;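 active = inhibition above the screen-wide mean plus 3 SD, cut at about 13% in these data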;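 also: signal is the Cy5 over europium emission ratio at 671 and 618 nm; 0% = plate median of compound wells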
UHRF1 MBD2 ctr = blocks human UHRF1 binding to methylated DNA; UHRF1 binding to methylated oligo, TR-FRET; inhibition, % at 4.4 µM; hit rate 0.75% among 370,000; AID 687016; in the data active = inhibition above about 21%;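 also: UHRF1 SRA domain binding a hemimethylated CpG hairpin DNA probe; 0% = median of test compound wells and 100% = reference inhibitor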
TDP2 absorb = blocks human TDP2 phosphodiesterase activity. O95551. recombinant TDP2, T5PNP hydrolysis, p-nitrophenol absorbance 415 nm. inhibition, % at 12.8 µM. hit rate 0.34% among 370,000;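 active = inhibition above the mean of all tested compounds plus 3 SD, set per campaign, cut at about 25% in these data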;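 also: 0% = DMSO with enzyme and 100% = buffer with substrate but no TDP2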
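Assay system: recombinant human TDP2 / Reagent: T5PNP substrate at 5 mM, a TopII-DNA adduct mimic / Measured by: epi absorbance from released p-nitrophenol / Evaluation: % inhibition relative to enzyme-containing and enzyme-free wells / Control set: enzyme-free and DMSO wells / Replicates: each compound tested once, singlicate / Schedule: enzyme reaction with compound for 2 h at 37 °C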
MBD2 inh = MBD2-methylated oligo binding inhibition; inhibition, % at 4.4 µM; AID 686964; hit rate 0.31% among 370,000; TR-FRET, MBD2 binding to methylated oligonucleotide; in the data active = inhibition above about 13%
Target sequence (Q9UBB5 whole entry, looked up): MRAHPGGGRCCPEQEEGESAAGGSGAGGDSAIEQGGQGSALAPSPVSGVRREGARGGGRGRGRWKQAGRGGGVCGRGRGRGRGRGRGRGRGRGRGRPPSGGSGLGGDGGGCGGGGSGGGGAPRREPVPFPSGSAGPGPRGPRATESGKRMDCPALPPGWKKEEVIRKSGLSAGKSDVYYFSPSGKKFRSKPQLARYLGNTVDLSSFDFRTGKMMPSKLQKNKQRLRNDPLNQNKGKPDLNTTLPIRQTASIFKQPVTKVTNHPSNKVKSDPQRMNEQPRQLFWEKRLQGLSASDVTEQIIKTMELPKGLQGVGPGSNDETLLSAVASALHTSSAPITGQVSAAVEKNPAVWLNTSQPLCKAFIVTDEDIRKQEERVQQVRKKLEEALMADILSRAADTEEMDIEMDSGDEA
PRMT1 inh = PRMT1 (human) inhibition, primary screen. Q99873. recombinant PRMT1, activity-based probe fluorescence polarization. inhibition, % at 2.79 µM. hit rate 1.3% among 370,000;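 active = inhibition above about 21% made by adding two undisclosed values, limit read from the data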
SIAE primary = inhibitors of human sialic acid acetylesterase SIAE. AID 1053197. SIAE FP-Rh probe binding, fluorescence polarization. hit rate 0.69% among 370,000. inhibition, % at 9.66 µM;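 active = inhibition above a cutoff: mean of compounds within the control limits plus 3 SD of those, cut at about 17% in these data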;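 also: 0% = plate median of compound wells and 100% = probe without SIAE protein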
PRMT1 confirm = confirmation of human PRMT1 inhibitors; shares compounds with PRMT1 inh; recombinant His-PRMT1, activity-based probe fluorescence polarization; inhibition, % at 2.79 µM; hit rate 42% among 3,300; AID 687036;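 active = mean inhibition across replicates above the hit cutoff derived for the earlier primary screen, cut at about 22% in these data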
Numbers without * were called inactive; x = no result given. The list is not random: actives were taken first. Their share in the collection is about 3.3%.

SMILES | LEDGF integ inh | UHRF1 MBD2 ctr | TDP2 absorb | MBD2 inh | PRMT1 inh | SIAE primary | PRMT1 confirm
CCOc1ccccc1N1CCN(Cc2ccc(OC)c(OC)c2)CC1 | -2 | 23* | 13 | 2 | -4 | 4 | x
CCCC[C@@H](CCCc1ccc(F)cc1)CCC(=O)N(c1ccccc1)c1ccccc1 | -4 | 2 | 5 | 2 | 1 | -4 | x
O=[N+]([O-])c1cc(-c2csc(NC(CO)c3nc4ccccc4n3CCOCCO)n2)ccc1Cl (stereo not drawn) | 0 | 0 | -8 | -5 | 37* | 6 | 10
COc1ccc2cc(-c3cccc4[nH]cc(C)c34)ccc2c1 | -1 | 0 | 3 | 2 | 6 | 5 | x
Cc1ccc(S(=O)(=O)Oc2ccccc2N2C(=O)C3C4CCC(C4)C3C2=O)cc1 (stereo not drawn) | -4 | 0 | 3 | 1 | 3 | 5 | x
COC(=O)c1ccc2c(C3(c4c[nH]c5ccccc45)CCN(C(=O)OC(C)(C)C)CC3)c[nH]c2c1 | -4 | 4 | 6 | 8 | 3 | -11 | x
Oc1c(C=Nc2ccc(Cl)cn2)sc2ccccc12 | 1 | -3 | -4 | 0 | 41* | -7 | 4
COC(=O)[C@]12CCCCC=C1N(Cc1ccc(OC)cc1)C(=O)[C@@H]2CC(=O)NCc1cccs1 | -2 | 1 | -7 | 2 | 0 | -1 | x
Oc1cccc(Nc2nc(O)c(/C=C3\C=Nc4ccccc43)s2)c1 | 2 | -3 | 0 | -4 | -16 | -55 | x
CCCOC(=O)CCCCCCCCC(O)CN1CCCCC1 (stereo not drawn) | 1 | 23* | -5 | 11 | 3 | -2 | x
CCOc1ccc(N2C(=O)CC(NCc3ccc(S(N)(=O)=O)cc3)C2=O)cc1 (stereo not drawn) | 6 | 2 | 11 | 1 | 5 | 11 | x
O=C(Sc1ccc(Cl)cc1)c1ccccn1 | -3 | 0 | 11 | 3 | 47* | 8 | 44*
O=C(CSc1ccc(-c2ccco2)nn1)c1ccc(F)cc1 | 5 | 10 | -14 | 2 | 54* | 5 | 13
Cc1ccc(C(=O)CCS(=O)(=O)c2ccc(F)cc2)cc1 | -1 | -2 | 8 | 2 | 29* | 6 | 26*
COC1=C(Nc2ccc(OC)cc2)C(=O)C(OC)=C(Nc2ccc(OC)cc2)C1=O | -4 | -3 | 3 | 2 | -1 | 14 | x
CSCSC1=C(C#N)C(c2ccccc2Cl)C(C(C)=O)=C(C)N1 (stereo not drawn) | 9 | 2 | -18 | -5 | 27* | 5 | 4
O=C(NC(=S)NC1CCSC1=O)c1cccs1 (stereo not drawn) | -2 | 50* | -2 | -3 | 36* | 2 | 10
C=CCN1C(=O)[C@@H](CC(=O)N2CCC(c3ccccc3)CC2)[C@]2(C(=O)OCC)CCCCC/C=C/12 | -2 | 1 | 5 | 1 | -4 | -1 | x
CSCC(C)N1CCC(n2nccc2NC(=O)CCCc2ccccc2)CC1 (stereo not drawn) | -1 | 1 | -8 | 10 | 30* | -5 | 24*
Cc1cccc(NCCC(=O)c2ccc([N+](=O)[O-])cc2)c1C | 3 | -1 | -4 | 2 | 50* | 0 | 66*
O=C(O)c1ccccc1O | 2 | 3 | 4 | -6 | 3 | -4 | x
COCCN(C(=O)CCCc1nc2ccccc2s1)c1c(N)n(CC(C)C)c(=O)[nH]c1=O | -3 | 0 | -2 | 4 | 36* | 6 | 27*
CN1C(=O)[C@@]2(O[C@H]3C=CC=CN3C3=C2C(=O)CCC3)c2cccc(Br)c21 | 1 | 0 | 4 | 5 | 11 | 2 | x
Cc1ccc(-c2cc(C(=O)NCC3(N(C)C)CCCCC3)c3ccccc3n2)o1 | 0 | -2 | -1 | -1 | 4 | 6 | x
COc1ccc(CN2C[C@H](COCc3ccccc3)Oc3cccc(F)c3S2(=O)=O)cc1 | 6 | 2 | -8 | -2 | -4 | -4 | x
SMILES | LEDGF integ inh | UHRF1 MBD2 ctr | TDP2 absorb | MBD2 inh | PRMT1 inh | SIAE primary | PRMT1 confirm
COc1ccccc1N1C(=O)C(Cl)=C(Nc2ccccc2O)C1=O | 0 | -1 | 0 | 0 | 40* | -4 | 26*
O=C(O)c1cc(S(=O)(=O)Nc2ccc3oc(=O)sc3c2)ccc1O | 16* | 2 | 0 | 1 | 86* | -2 | x
CC(=O)Nc1ccc(SC[C@H](CC(C)C)N2CCN(CCc3ccccc3)CCC2=O)cc1 | 2 | 3 | -16 | 0 | 40* | -4 | 40*
C=CCn1c(SCC(=O)c2ccc(-c3ccccc3)cc2)nnc1-c1ccc(OC)cc1 | 2 | -1 | -4 | 0 | 1 | -4 | x
Clc1cccc(Cc2c(-c3ccco3)nc3ccc(Br)cn23)c1 | 11 | 5 | -11 | 3 | 34* | -7 | 13
N#Cc1c(SCc2c(Cl)cccc2Cl)nc(N)[nH]c1=S | -4 | -3 | -10 | -3 | 43* | 3 | 11
CC(C)(N[C@@H](Cc1c[nH]c2ccccc12)C(=O)NCCc1c[nH]c2ccccc12)C(=O)NC1CCCCC1 | 1 | 5 | -5 | 2 | 2 | 13 | x
Cc1oc(=O)c(NC(=O)c2ccc(Cl)cc2)cc1C(=O)c1ccccc1 | 2 | 0 | 1 | -3 | 42* | 5 | 21
COc1cccc(-c2nn(-c3ccccc3)cc2CO)c1 | 1 | -2 | 2 | -6 | -3 | -4 | x
O=C(CSc1nnc(CNC(=O)c2ccc(F)cc2)o1)NCC1CCCO1 (stereo not drawn) | 3 | 0 | 2 | -4 | 4 | 7 | x
COC[C@@H]1CCCN1c1cccc2c1S(=O)(=O)N1CC[C@@H](C1)O2 | 0 | 1 | -6 | 4 | -1 | 1 | x
CCOC(=O)CNC(=O)Cn1cnc2c(cnn2-c2ccc(C)cc2)c1=O | -8 | 1 | -13 | 2 | 76* | -3 | 3
CCOC(=O)C1(Cc2ccccc2)CCN(Cc2cccc(C#N)c2)CC1 | -3 | 0 | -2 | 4 | 2 | 3 | x
C[C@H]1[C@@H](OC(=O)NC2CCC2)CC[C@@]23CCCN2C(=O)CCC[C@@H]13 | 2 | -1 | 1 | 1 | -4 | 9 | x
Cc1oc(=O)c(NC(=O)c2ccccc2)cc1C(=O)c1ccccc1 | 4 | -3 | -5 | 2 | 56* | 2 | 11
CCCCNC(=O)C[C@@H]1C(=O)N(CCc2ccc(Cl)cc2)C2=CCCCC[C@]21C(=O)OC | 0 | 1 | -2 | 3 | -7 | -6 | x
Cc1ccc2nc(C)cc(N/N=C/c3ccccc3O)c2c1 | 3 | -4 | -3 | -1 | -8 | 4 | x
Cc1cc(N2CCN(C(=O)Oc3ccc(C(F)(F)F)cc3)CC2)c2ccccc2n1 | 1 | 4 | -8 | 5 | 4 | 0 | x
COc1cc(C2CC(=O)N3CN(c4ccccc4C)CSC3=C2C#N)cc(OC)c1OC (stereo not drawn) | 5 | -4 | -8 | -3 | 38* | -8 | 46*
CCN(CC)CCSc1nc2c([nH]1)c(=S)n(C)c(=O)n2C | -2 | -1 | -10 | 1 | 42* | -1 | 3
CS(=O)(=O)N1CCN(c2ccc([N+](=O)[O-])c(SCc3ccco3)c2)CC1 | 4 | -3 | -14 | 0 | 33* | 4 | 2

Screening data (PubChem BioAssay)
